Source: ChEMBL document CHEMBL3779764, “Identification and Structure-Activity Relationships of Diarylhydrazides as Novel Potent and Selective Human Enterovirus Inhibitors” (J Med Chem, 2016)

Columns and labels:
[1] = system: Enterovirus A71; experiment: Antiviral activity against Enterovirus 71 infected in human RD cells after 24 to 36 hrs by MTS-based CPE reduction assay; format: functional, organism-based
Outline: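 RD cells given serial compound dilutions with EV71. Incubated at 37 °C for 24-36 h until full CPE in the virus control. Viability read by MTS/PMS at 498 nm. EC50 is the concentration giving 50% inhibition of virus-induced CPE. At least three independent experiments.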

[2] = system: Enterovirus A71; experiment: Antiviral activity against Human enterovirus 71 infected in monkey African green Vero cells by MTS-based CPE reduction assay; format: functional, organism-based
Outline: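 Vero cells (5 × 10^5) seeded, then given serial compound dilutions plus 100 TCID50 EV71. Incubated at 37 °C for 24-36 h until complete CPE in the virus-infected, compound-free control. Viability read by MTS/PMS at 498 nm. EC50 is the concentration inhibiting virus-induced CPE by 50%. At least three repeats.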

[3] = Selectivity index, ratio of CC50 for african green monkey Vero cells to EC50 for Enterovirus 71; format: toxicity, cell-based; conditions: read-out: Ratio CC50/EC50
Outline: (§1)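 Selectivity index is CC50/EC50, both taken from MTS-based CPE reduction assays in the same cell line (Vero or RD).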

[4] = Cytotoxicity against african green monkey Vero cells assessed as reduction in cell viability after 24 to 36 hrs by MTS-based CPE reduction assay; conditions: chlorocebus sabaeus
Outline: (§2)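 Noninfected Vero or RD cells exposed to serial compound dilutions under the CPE-assay conditions (37 °C, 24-36 h). Viability measured by MTS/PMS absorbance at 498 nm. CC50 is the concentration causing 50% death of noninfected cells.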

[5] = system: RD; experiment: Cytotoxicity against human RD cells assessed as reduction in cell viability after 24 to 36 hrs by MTS-based CPE reduction assay; format: functional; outline: as §2
[6] = Selectivity index, ratio of CC50 for human RD cells to EC50 for Enterovirus 71; format: toxicity, cell-based; conditions: read-out: Ratio CC50/EC50; outline: as §1
[7] = Enterovirus A, RD, read-out: EC50
[8] = Enterovirus A, Vero, read-out: EC50

Row | Structure (SMILES) | EC50 [1, 7] [µM] | EC50 [2, 8] [µM] | selectivity ratio [3] | CC50 [4] [µM] | CC50 [5] [µM] | selectivity ratio [6] | EC50 ([1]; rd) | EC50 ([2]; vero)
1 | O=C(NNc1c(Cl)cccc1Cl)c1cccs1 | > 100 | > 100 |  |  |  |  |  | 
2 | Cc1ccc(C(=O)NNc2c(Br)cccc2Br)cc1 | 24.7 | 10.8 | 13.5 | 146 | 163 | 6.6 |  | 
3 | CCCc1ccc(C(=O)NNc2c(Cl)cccc2Cl)cc1 | 0.44 | 0.42 | > 589 | > 248 | > 248 | > 562 |  | 
4 | O=C(NNc1c(Cl)cccc1Cl)c1ccc(Br)cc1 |  |  |  |  |  |  | Not Active | Not Active
5 | CCCc1ccc(C(=O)NNc2c(Br)cccc2Br)cc1 | 4.62 | 3.54 | > 54.8 | > 194 | > 194 | > 42 |  | 
6 | O=C(NNc1c(Cl)cccc1Cl)c1cccc(Cl)c1 |  |  |  |  |  |  | Not Active | Not Active
7 | CCc1cccc(CC)c1NNC(=O)c1ccc(C(C)(C)C)cc1 | > 100 | > 100 |  |  |  |  |  | 
8 | CN(C)c1ccc(C(=O)NNc2c(F)cccc2F)cc1 | 23.5 | 17.9 | > 15.3 | > 275 | > 275 | > 11.7 |  | 
9 | COc1ccccc1C(=O)NNc1c(Cl)cccc1Cl | > 100 | > 100 |  |  |  |  |  | 
10 | O=C(NNc1c(Br)cccc1Br)c1ccccc1 | 2.43 | 0.86 | > 251 | > 216 | > 216 | > 89.1 |  | 
11 | O=C(NNc1c(Cl)cccc1Cl)c1ccc([N+](=O)[O-])cc1 |  |  |  |  |  |  | Not Active | Not Active
12 | Cc1cccc(C)c1NNC(=O)c1ccc(N(C)C)cc1 | 0.69 | 0.29 | > 974 | > 282 | > 282 | > 411 |  | 
13 | COc1ccc(C(=O)NNc2c(C)cccc2C)cc1 | 29 | 12.3 | > 24 | > 296 | > 296 | > 10.2 |  | 
14 | CSc1ccc(C(=O)NNc2c(C)cccc2Cl)cc1 | 15.4 | 6.13 | 17.4 | 107 | 134 | 8.7 |  | 
15 | CCc1ccc(C(=O)NNc2c(Cl)cccc2Cl)cc1 | 1.68 | 0.94 | > 275 | > 259 | > 259 | > 154 |  | 
16 | CCOc1ccc(NNC(=O)c2c(Cl)cccc2Cl)cc1 | > 100 | > 100 |  |  |  |  |  | 
17 | COc1ccc(C(=O)NNc2c(Br)cccc2Br)cc1 | 2.63 | 3.32 | > 60.2 | > 200 | > 200 | > 76.1 |  | 
18 | CCCc1ccc(C(=O)NNc2c(C)cccc2C)cc1 | 2.64 | 0.95 | > 298 | > 283 | > 283 | > 107 |  | 
19 | N#Cc1ccc(C(=O)NNc2c(Cl)cccc2Cl)cc1 |  |  |  |  |  |  | Not Active | Not Active
20 | Cc1ccc(C(=O)NNc2c(C)cccc2Cl)cc1 | 26.9 | 13 | > 22.5 | > 291 | > 291 | > 10.8 |  | 
21 | Cc1ccc(C(=O)NNc2c(C)cccc2C)cc1 | 13.6 | 5.31 | > 59.2 | > 315 | > 315 | > 23.2 |  | 
22 | CC(C)(C)c1ccc(C(=O)NNc2c(F)cccc2F)cc1 | 4.27 | 2.19 | 68.4 | 150 | 184 | 43 |  | 
23 | O=C(NNc1c(Cl)cccc1Cl)c1ccc(Cl)cc1 | > 100 | > 100 |  |  |  |  |  | 

Row | Structure (SMILES) | EC50 [1, 7] [µM] | EC50 [2, 8] [µM] | selectivity ratio [3] | CC50 [4] [µM] | CC50 [5] [µM] | selectivity ratio [6] | EC50 ([1]; rd) | EC50 ([2]; vero)
24 | CCOc1ccc(C(=O)NNc2c(C)cccc2Cl)cc1 | 0.82 | 0.39 | > 673 | > 262 | > 262 | > 319 |  | 
25 | CCOc1ccc(C(=O)NNc2c(F)cccc2F)cc1 | > 100 | 66.7 | > 4.1 | > 274 |  |  |  | 
26 | CCOc1ccc(C(=O)NNc2c(Cl)cccc2Cl)cc1 | 0.37 | 0.33 | > 746 | > 246 | > 246 | > 665 |  | 
27 | CC(C)c1cccc(C(C)C)c1NNC(=O)c1ccc(C(C)(C)C)cc1 | > 100 | > 100 |  |  |  |  |  | 
28 | COc1cccc(OC)c1NNC(=O)c1ccc(C(C)(C)C)cc1 | 27.4 | 10.4 | > 23.4 | > 244 | > 244 | > 8.9 |  | 
29 | Cc1cccc(Cl)c1NNC(=O)c1ccc(C(C)(C)C)cc1 | 0.97 | 0.79 | 62.3 | 49.2 | 63.2 | 65.1 |  | 
30 | Cc1cccc(Cl)c1NNC(=O)c1ccc(N(C)C)cc1 | 0.16 | 0.28 | 332 | 92.8 | 106 | 682 |  | 
31 | CCOc1ccc(C(=O)NNc2c(Br)cccc2Br)cc1 | 0.53 | 0.37 | > 522 | > 193 | > 193 | > 362 |  | 
32 | COc1ccc(C(=O)NNc2c(C)cccc2Cl)cc1 | 15.4 | 5.74 | > 47.9 | > 275 | > 275 | > 17.9 |  | 
33 | CC(C)(C)c1ccc(C(=O)NNc2c(Cl)cccc2Cl)cc1 | 0.85 | 0.47 | 65.6 | 30.8 | 36.7 | 43.2 |  | 
34 | O=C(NNc1c(Cl)cccc1Cl)c1ccccc1 | > 100 | > 100 |  |  |  |  |  | 
35 | O=C(NNc1c(Cl)cccc1Cl)c1ccccn1 | > 100 | > 100 |  |  |  |  |  | 
36 | CCc1ccc(C(=O)NNc2c(C)cccc2Cl)cc1 | 10.5 | 6.37 | 12.8 | 81.7 | 105 | 10 |  | 
37 | Cc1ccc(C(=O)NNc2c(Cl)cccc2Cl)cc1 | 0.96 | 1.28 | > 212 | > 271 | > 271 | > 281 |  | 
38 | CCCc1ccc(C(=O)NNc2c(F)cccc2F)cc1 | 51.4 | 27.4 | > 10.1 | > 276 | > 276 | > 5.4 |  | 
39 | COc1ccc(C(=O)NNc2c(Cl)cccc2Cl)cc1 | 1.36 | 0.68 | > 378 | > 257 | > 257 | > 189 |  | 
40 | CCc1ccc(C(=O)NNc2c(Br)cccc2Br)cc1 | 1.58 | 0.93 | > 216 | > 201 | > 201 | > 127 |  | 
41 | CCCc1ccc(C(=O)NNc2c(C)cccc2Cl)cc1 | 2.16 | 0.92 | 87.2 | 80.2 | 113 | 52.4 |  | 
42 | COc1ccc(C(=O)NNc2c(F)cccc2F)cc1 | > 100 | 74 | > 3.9 | > 288 |  |  |  | 
43 | CCOc1ccc(C(=O)NNc2c(Cl)cc(Cl)cc2Cl)cc1 | > 100 | > 100 |  |  |  |  |  | 
44 | COc1ccccc1C(=O)NNc1c(Br)cccc1Br | > 100 | 54.2 | 2 | 109 |  |  |  | 
45 | O=C(NNc1c(Cl)cccc1Cl)c1ccc(F)cc1 |  |  |  |  |  |  | Not Active | Not Active
46 | CCc1ccc(C(=O)NNc2c(C)cccc2C)cc1 | 2.75 | 1.57 | 86.2 | 135 | 164 | 59.7 |  | 
